# Assay results taken from ChEMBL document CHEMBL1932924, “Design, synthesis, and biological evaluation of 4-phenylpyrrole derivatives as novel androgen receptor antagonists” (Bioorg Med Chem, 2012).
# Tested on: not listed separately
# Experiment: Solubility in aqueous buffer solution at pH 6.8
# Type: physicochemical
# Procedure, shortened: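 DMSO stock added to aqueous buffer at pH 6.8 and incubated. Precipitate removed by filtration; filtrate concentration measured by HPLC.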
row,solubility [µg/mL],SMILES
1,3.5,Cc1c(C#N)c(-c2ccc(C#N)cc2)c(C)n1Cc1cncc(CO)c1
2,0.35,Cc1c(C#N)c(-c2ccc(C#N)cc2)c(C)n1Cc1ccccc1
3,0.83,Cc1c(C#N)c(-c2ccc(C#N)cc2)c(C)n1Cc1ccc(Cl)nc1
4,5.1,Cc1c(C#N)c(-c2ccc(C#N)cc2)c(C)n1Cc1cccnc1

# Biological target: T1, Androgen receptor (Homo sapiens, UniProt P10275)
# T1 sequence (P10275 whole entry): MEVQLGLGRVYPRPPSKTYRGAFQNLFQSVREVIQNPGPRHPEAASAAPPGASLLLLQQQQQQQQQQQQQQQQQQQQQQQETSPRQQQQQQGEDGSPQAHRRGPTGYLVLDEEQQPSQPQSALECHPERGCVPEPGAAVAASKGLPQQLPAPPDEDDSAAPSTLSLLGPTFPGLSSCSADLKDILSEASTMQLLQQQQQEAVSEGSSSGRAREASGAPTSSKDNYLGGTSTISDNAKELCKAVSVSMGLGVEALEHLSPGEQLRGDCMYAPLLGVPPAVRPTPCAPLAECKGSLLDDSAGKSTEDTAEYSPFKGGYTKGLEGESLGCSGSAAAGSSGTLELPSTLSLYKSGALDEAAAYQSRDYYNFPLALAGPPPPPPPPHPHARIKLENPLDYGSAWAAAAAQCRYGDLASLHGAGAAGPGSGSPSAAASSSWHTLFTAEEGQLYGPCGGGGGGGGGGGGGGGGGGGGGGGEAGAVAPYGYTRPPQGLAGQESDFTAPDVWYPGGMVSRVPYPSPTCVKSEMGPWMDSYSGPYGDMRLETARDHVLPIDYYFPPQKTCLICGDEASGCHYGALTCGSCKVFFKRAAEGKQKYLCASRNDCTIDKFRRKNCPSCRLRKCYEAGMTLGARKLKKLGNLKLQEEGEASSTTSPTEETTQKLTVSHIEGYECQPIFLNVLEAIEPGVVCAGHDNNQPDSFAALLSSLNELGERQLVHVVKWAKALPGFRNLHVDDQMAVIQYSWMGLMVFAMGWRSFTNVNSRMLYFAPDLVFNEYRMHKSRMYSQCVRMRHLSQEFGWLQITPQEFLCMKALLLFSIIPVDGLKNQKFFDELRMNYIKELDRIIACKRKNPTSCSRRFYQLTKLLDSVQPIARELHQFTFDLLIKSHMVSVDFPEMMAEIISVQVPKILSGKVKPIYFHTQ
# Experiment: Displacement of [17-alpha-methyl-3H]-mibolerone from human androgen receptor expressed in HEK293 derived FreeStyle293F cells after 3 hrs
# Type: cell-based
row,SMILES,IC50 [nM]
1,Cc1c(C#N)c(-c2ccc(C#N)cc2)c(C)n1Cc1cncc(CO)c1,14
2,Cc1c(C#N)c(-c2ccc(C#N)cc2)c(C)n1Cc1ccccc1,1.4
3,Cc1c(C#N)c(-c2ccc(C#N)cc2)c(C)n1Cc1ccc(Cl)nc1,9
4,Cc1c(C#N)c(-c2ccc(C#N)cc2)c(C)n1Cc1cccnc1,3.4

# Now from value to molecule:
row,IC50 [nM],SMILES
1,5.5,CCOC(=O)c1c(-c2ccc([N+](=O)[O-])cc2)c(C)n(Cc2ccccc2)c1C
2,390,CC(=O)c1c(-c2ccc([N+](=O)[O-])cc2)c(C)n(Cc2ccccc2)c1C
3,6.7,Cc1cc(-c2ccc([N+](=O)[O-])cc2)c(C)n1Cc1ccccc1
4,27,COC(=O)c1c(-c2ccc(C#N)cc2)c(C)n(Cc2ccccc2)c1C
5,550,CCOC(=O)c1c(-c2ccc([N+](=O)[O-])cc2)c(C)n(-c2ccccc2)c1C
6,5,COC(=O)c1c(-c2ccc([N+](=O)[O-])cc2)c(C)n(Cc2ccccc2)c1C
7,150,CCOC(=O)c1c(-c2ccc([N+](=O)[O-])cc2)c(C)n(C(=O)c2ccccc2)c1C

# Biological target: T2, Androgen receptor (Homo sapiens, UniProt P10275, T878A)
# T2 sequence (P10275 whole entry T878A): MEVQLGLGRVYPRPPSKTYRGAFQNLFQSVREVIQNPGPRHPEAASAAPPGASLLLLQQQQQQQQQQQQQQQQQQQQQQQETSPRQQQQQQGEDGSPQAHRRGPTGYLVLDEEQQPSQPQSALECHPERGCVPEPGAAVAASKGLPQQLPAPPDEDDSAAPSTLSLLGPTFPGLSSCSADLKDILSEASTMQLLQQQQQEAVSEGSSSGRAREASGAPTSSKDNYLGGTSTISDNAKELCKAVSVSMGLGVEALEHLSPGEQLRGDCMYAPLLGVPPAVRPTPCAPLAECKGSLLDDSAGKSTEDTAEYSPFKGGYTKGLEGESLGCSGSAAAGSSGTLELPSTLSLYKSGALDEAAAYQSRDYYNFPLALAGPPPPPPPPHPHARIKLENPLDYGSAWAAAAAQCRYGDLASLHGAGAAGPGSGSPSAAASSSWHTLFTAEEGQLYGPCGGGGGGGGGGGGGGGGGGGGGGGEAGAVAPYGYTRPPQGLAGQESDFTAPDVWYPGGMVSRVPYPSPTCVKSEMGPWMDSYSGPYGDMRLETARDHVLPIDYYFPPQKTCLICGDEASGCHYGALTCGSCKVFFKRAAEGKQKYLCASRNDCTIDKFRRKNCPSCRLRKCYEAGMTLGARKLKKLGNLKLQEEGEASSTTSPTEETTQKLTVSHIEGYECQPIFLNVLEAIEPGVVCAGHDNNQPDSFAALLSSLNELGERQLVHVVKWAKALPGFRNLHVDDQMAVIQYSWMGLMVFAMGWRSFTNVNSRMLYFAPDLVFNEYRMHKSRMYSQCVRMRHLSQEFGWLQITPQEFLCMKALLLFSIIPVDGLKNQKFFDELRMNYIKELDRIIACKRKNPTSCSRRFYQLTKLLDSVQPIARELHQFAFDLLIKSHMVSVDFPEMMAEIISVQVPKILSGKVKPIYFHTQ
# Experiment: Displacement of [17-alpha-methyl-3H]-mibolerone from human androgen receptor T877A mutant expressed in HEK293 derived FreeStyle293F cells after 3 hrs
# Type: cell-based
row,SMILES,IC50 [nM]
1,Cc1c(C#N)c(-c2ccc(C#N)cc2)c(C)n1Cc1cncc(CO)c1,150
2,Cc1c(C#N)c(-c2ccc(C#N)cc2)c(C)n1Cc1ccccc1,3
3,Cc1c(C#N)c(-c2ccc(C#N)cc2)c(C)n1Cc1ccc(Cl)nc1,24
4,Cc1c(C#N)c(-c2ccc(C#N)cc2)c(C)n1Cc1cccnc1,23

# Other lines, results leading:
row,IC50 [nM],SMILES
1,5.2,CCOC(=O)c1c(-c2ccc([N+](=O)[O-])cc2)c(C)n(Cc2ccccc2)c1C
2,130,CC(=O)c1c(-c2ccc([N+](=O)[O-])cc2)c(C)n(Cc2ccccc2)c1C
3,2.2,Cc1cc(-c2ccc([N+](=O)[O-])cc2)c(C)n1Cc1ccccc1
4,23,COC(=O)c1c(-c2ccc(C#N)cc2)c(C)n(Cc2ccccc2)c1C
5,220,CCOC(=O)c1c(-c2ccc([N+](=O)[O-])cc2)c(C)n(-c2ccccc2)c1C
6,3.8,COC(=O)c1c(-c2ccc([N+](=O)[O-])cc2)c(C)n(Cc2ccccc2)c1C
7,85,CCOC(=O)c1c(-c2ccc([N+](=O)[O-])cc2)c(C)n(C(=O)c2ccccc2)c1C

# Biological target: T1, Androgen receptor
# Experiment: Antagonist activity at human androgen receptor expressed in COS7 cells assessed as inhibition of DHT-induced luciferase activity after 24 hrs by reporter gene assay
# Type: functional, cell-based, COS-7
row,SMILES,IC50 [nM]
1,Cc1c(C#N)c(-c2ccc(C#N)cc2)c(C)n1Cc1cncc(CO)c1,100
2,Cc1c(C#N)c(-c2ccc(C#N)cc2)c(C)n1Cc1ccccc1,40
3,Cc1c(C#N)c(-c2ccc(C#N)cc2)c(C)n1Cc1ccc(Cl)nc1,45
4,Cc1c(C#N)c(-c2ccc(C#N)cc2)c(C)n1Cc1cccnc1,65

# Results, then the molecule that gave them:
row,IC50 [nM],SMILES
1,340,CCOC(=O)c1c(-c2ccc([N+](=O)[O-])cc2)c(C)n(Cc2ccccc2)c1C
2,4600,CC(=O)c1c(-c2ccc([N+](=O)[O-])cc2)c(C)n(Cc2ccccc2)c1C
3,490,Cc1cc(-c2ccc([N+](=O)[O-])cc2)c(C)n1Cc1ccccc1
4,270,COC(=O)c1c(-c2ccc(C#N)cc2)c(C)n(Cc2ccccc2)c1C
5,4300,CCOC(=O)c1c(-c2ccc([N+](=O)[O-])cc2)c(C)n(-c2ccccc2)c1C
6,300,COC(=O)c1c(-c2ccc([N+](=O)[O-])cc2)c(C)n(Cc2ccccc2)c1C
7,2400,CCOC(=O)c1c(-c2ccc([N+](=O)[O-])cc2)c(C)n(C(=O)c2ccccc2)c1C

# Biological target: T2, Androgen receptor
# Experiment: Agonist activity at human androgen receptor T877A mutant expressed in COS7 cells assessed as luciferase activity after 24 hrs by reporter gene assay
# Type: functional, cell-based, COS-7
row,SMILES,EC50 [nM]
1,Cc1c(C#N)c(-c2ccc(C#N)cc2)c(C)n1Cc1cncc(CO)c1,> 10000
2,Cc1c(C#N)c(-c2ccc(C#N)cc2)c(C)n1Cc1ccccc1,> 10000
3,Cc1c(C#N)c(-c2ccc(C#N)cc2)c(C)n1Cc1ccc(Cl)nc1,> 10000
4,Cc1c(C#N)c(-c2ccc(C#N)cc2)c(C)n1Cc1cccnc1,> 10000

# The remaining lines, values ahead:
row,EC50 [nM],SMILES
1,> 10000,CCOC(=O)c1c(-c2ccc([N+](=O)[O-])cc2)c(C)n(Cc2ccccc2)c1C
2,> 10000,CC(=O)c1c(-c2ccc([N+](=O)[O-])cc2)c(C)n(Cc2ccccc2)c1C
3,> 10000,Cc1cc(-c2ccc([N+](=O)[O-])cc2)c(C)n1Cc1ccccc1
4,> 10000,COC(=O)c1c(-c2ccc(C#N)cc2)c(C)n(Cc2ccccc2)c1C
5,> 10000,CCOC(=O)c1c(-c2ccc([N+](=O)[O-])cc2)c(C)n(-c2ccccc2)c1C
6,> 10000,COC(=O)c1c(-c2ccc([N+](=O)[O-])cc2)c(C)n(Cc2ccccc2)c1C
7,> 10000,CCOC(=O)c1c(-c2ccc([N+](=O)[O-])cc2)c(C)n(C(=O)c2ccccc2)c1C

# Biological target: T3, Androgen receptor (Homo sapiens, UniProt P10275, W742C)
# T3 sequence (P10275 whole entry W742C): as the sequence (P10275 whole entry T878A) above, with W742C, A878T counted along it
# Experiment: Antagonist activity at human androgen receptor W741C mutant expressed in COS7 cells assessed as inhibition of DHT-induced luciferase activity after 24 hrs by reporter gene assay
# Type: functional, cell-based, COS-7
row,SMILES,IC50 [nM]
1,Cc1c(C#N)c(-c2ccc(C#N)cc2)c(C)n1Cc1cncc(CO)c1,600
2,Cc1c(C#N)c(-c2ccc(C#N)cc2)c(C)n1Cc1ccccc1,380
3,Cc1c(C#N)c(-c2ccc(C#N)cc2)c(C)n1Cc1ccc(Cl)nc1,910
4,Cc1c(C#N)c(-c2ccc(C#N)cc2)c(C)n1Cc1cccnc1,180

# Results, then the molecule that gave them:
row,IC50 [nM],SMILES
1,3200,CCOC(=O)c1c(-c2ccc([N+](=O)[O-])cc2)c(C)n(Cc2ccccc2)c1C
2,6500,CC(=O)c1c(-c2ccc([N+](=O)[O-])cc2)c(C)n(Cc2ccccc2)c1C
3,3100,Cc1cc(-c2ccc([N+](=O)[O-])cc2)c(C)n1Cc1ccccc1
4,710,COC(=O)c1c(-c2ccc(C#N)cc2)c(C)n(Cc2ccccc2)c1C
5,> 10000,CCOC(=O)c1c(-c2ccc([N+](=O)[O-])cc2)c(C)n(-c2ccccc2)c1C
6,740,COC(=O)c1c(-c2ccc([N+](=O)[O-])cc2)c(C)n(Cc2ccccc2)c1C
7,7700,CCOC(=O)c1c(-c2ccc([N+](=O)[O-])cc2)c(C)n(C(=O)c2ccccc2)c1C

# Biological target: T1, Androgen receptor
# Experiment: Agonist activity at human androgen receptor expressed in COS7 cells assessed as luciferase activity after 24 hrs by reporter gene assay
# Type: functional, cell-based, COS-7
row,SMILES,EC50 [nM]
1,Cc1c(C#N)c(-c2ccc(C#N)cc2)c(C)n1Cc1cncc(CO)c1,> 10000
2,Cc1c(C#N)c(-c2ccc(C#N)cc2)c(C)n1Cc1ccccc1,> 10000
3,Cc1c(C#N)c(-c2ccc(C#N)cc2)c(C)n1Cc1ccc(Cl)nc1,> 10000
4,Cc1c(C#N)c(-c2ccc(C#N)cc2)c(C)n1Cc1cccnc1,2200

# The remaining lines, values ahead:
row,EC50 [nM],SMILES
1,> 10000,CCOC(=O)c1c(-c2ccc([N+](=O)[O-])cc2)c(C)n(Cc2ccccc2)c1C
2,> 10000,CC(=O)c1c(-c2ccc([N+](=O)[O-])cc2)c(C)n(Cc2ccccc2)c1C
3,> 10000,Cc1cc(-c2ccc([N+](=O)[O-])cc2)c(C)n1Cc1ccccc1
4,> 10000,COC(=O)c1c(-c2ccc(C#N)cc2)c(C)n(Cc2ccccc2)c1C
5,> 10000,CCOC(=O)c1c(-c2ccc([N+](=O)[O-])cc2)c(C)n(-c2ccccc2)c1C
6,> 10000,COC(=O)c1c(-c2ccc([N+](=O)[O-])cc2)c(C)n(Cc2ccccc2)c1C
7,> 10000,CCOC(=O)c1c(-c2ccc([N+](=O)[O-])cc2)c(C)n(C(=O)c2ccccc2)c1C

# Biological target: T3, Androgen receptor
# Experiment: Agonist activity at human androgen receptor W741C mutant expressed in COS7 cells assessed as luciferase activity after 24 hrs by reporter gene assay
# Type: functional, cell-based, COS-7
row,SMILES,EC50 [nM]
1,Cc1c(C#N)c(-c2ccc(C#N)cc2)c(C)n1Cc1cncc(CO)c1,> 10000
2,Cc1c(C#N)c(-c2ccc(C#N)cc2)c(C)n1Cc1ccccc1,> 10000
3,Cc1c(C#N)c(-c2ccc(C#N)cc2)c(C)n1Cc1ccc(Cl)nc1,> 10000
4,Cc1c(C#N)c(-c2ccc(C#N)cc2)c(C)n1Cc1cccnc1,3600

# The next lines start with the values.
row,EC50 [nM],SMILES
1,> 10000,CCOC(=O)c1c(-c2ccc([N+](=O)[O-])cc2)c(C)n(Cc2ccccc2)c1C
2,> 10000,CC(=O)c1c(-c2ccc([N+](=O)[O-])cc2)c(C)n(Cc2ccccc2)c1C
3,> 10000,Cc1cc(-c2ccc([N+](=O)[O-])cc2)c(C)n1Cc1ccccc1
4,> 10000,COC(=O)c1c(-c2ccc(C#N)cc2)c(C)n(Cc2ccccc2)c1C
5,> 10000,CCOC(=O)c1c(-c2ccc([N+](=O)[O-])cc2)c(C)n(-c2ccccc2)c1C
6,> 10000,COC(=O)c1c(-c2ccc([N+](=O)[O-])cc2)c(C)n(Cc2ccccc2)c1C
7,> 10000,CCOC(=O)c1c(-c2ccc([N+](=O)[O-])cc2)c(C)n(C(=O)c2ccccc2)c1C

# Biological target: T2, Androgen receptor
# Experiment: Antagonist activity at human androgen receptor T877A mutant expressed in COS7 cells assessed as inhibition of DHT-induced luciferase activity after 24 hrs by reporter gene assay
# Type: functional, cell-based, COS-7
row,SMILES,IC50 [nM]
1,Cc1c(C#N)c(-c2ccc(C#N)cc2)c(C)n1Cc1cncc(CO)c1,440
2,Cc1c(C#N)c(-c2ccc(C#N)cc2)c(C)n1Cc1ccccc1,41
3,Cc1c(C#N)c(-c2ccc(C#N)cc2)c(C)n1Cc1ccc(Cl)nc1,100
4,Cc1c(C#N)c(-c2ccc(C#N)cc2)c(C)n1Cc1cccnc1,190

# Other lines, results leading:
row,IC50 [nM],SMILES
1,160,CCOC(=O)c1c(-c2ccc([N+](=O)[O-])cc2)c(C)n(Cc2ccccc2)c1C
2,900,CC(=O)c1c(-c2ccc([N+](=O)[O-])cc2)c(C)n(Cc2ccccc2)c1C
3,210,Cc1cc(-c2ccc([N+](=O)[O-])cc2)c(C)n1Cc1ccccc1
4,120,COC(=O)c1c(-c2ccc(C#N)cc2)c(C)n(Cc2ccccc2)c1C
5,2100,CCOC(=O)c1c(-c2ccc([N+](=O)[O-])cc2)c(C)n(-c2ccccc2)c1C
6,150,COC(=O)c1c(-c2ccc([N+](=O)[O-])cc2)c(C)n(Cc2ccccc2)c1C
7,1500,CCOC(=O)c1c(-c2ccc([N+](=O)[O-])cc2)c(C)n(C(=O)c2ccccc2)c1C
